Laboratory results reported in paper PMC10073267 (Journal of peptide science : an official publication of the …, 2023).

Experiment: Octanol–water partitioning in the presence of sodium dodecanoate
Type: physicochemical
Settings: mean ± SD; octanol–water partitioning with sodium dodecanoate (2.5 equiv); D2O
Outline: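 Test compound dissolved in D2O as 0.02 M stock, mixed with equal volume of octanol, with or without sodium dodecanoate (2.5 equiv), triplicate tubes each. Vortexed 30 s, centrifuged 15 min, ambient ~22 °C. Aqueous-layer NMR integrations pre- and post-wash compared. Partitioning taken as difference between octanol-only and octanol + lipid washes, averaged over three replicates.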

In order of rising “Percent in Aqueous Layer” value:
1. CC(=O)N(C)C(CCCN=C(N)N)C(=O)N(C)C (stereo not shown) [4·H^+, Ac-(N-Me)Arg-NMe2]  12.7 ± 1.6%
2. CC(=O)N[C@@H](CCCNC(=N)N)C(=O)N(C)C [3·H^+, Ac-Arg-NMe2]  18.3 ± 0.7%
3. CNC(=O)[C@H](CCCNC(=N)N)NC(C)=O [2·H^+, Ac-Arg-NHMe]  19.8 ± 0.1%
4. CC(=O)N[C@@H](CCCN=C(N)N)C(N)=O [1·H^+, Ac-Arg-NH2]  30.4 ± 1.5%
